Source: PubChem (several laboratories)
Sampled rows, rich in hits. Any-hit rate of the full collection: about 3.3%.
m5-HT2A agonist: agonists of mouse serotonin 5-HT2A receptor (HTR2A); P35363; CHO-K1 mHTR2A beta-arrestin complementation, luminescence; percent of 30 µM serotonin response; activation, % at 7.6 µM; 0.66% of 360,000 active;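 active = activation above a run cutoff, the mean activation of all tested compounds plus 3 SD, cut at about 14% in these data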;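 note: 0% = plate median of compound wells and 100% = 30 µM serotonin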
Hep lipid drop: hepatic lipid droplet formation modulation; AML12 mouse hepatocytes, oleate lipid droplets, BODIPY imaging; inhibition, % at 6.5 µM; 0.4% of 240,000 active; AID 1656;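 active = lipid droplet intensity inhibited by at least 50%, with more than 500 cells counted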
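System: AML12 hepatocytes (mouse). Probe or stimulus: oleic acid at 100 µM to induce lipid droplet formation. Times: overnight treatment with compound plus oleate. Detection: Image-based BODIPY and DAPI two-channel analysis. Evaluation: percent inhibition of filter-corrected integrated lipid droplet intensity per well.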
Arrestin-AP2 inh: inhibitors of human beta-arrestin and AP2 interaction; inhibition, % at 10 µM; FITC-arrestin peptide / GST-AP2 beads, flow cytometry; AP2 beta2 appendage carries R879A mutation; AID 504490; 0.31% of 340,000 active;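 active = inhibition above a set limit, near 3 SD of compounds lacking own fluorescence, cut at about 54% in these data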;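 note: plate controls were DMSO wells for no effect and 5 µM unlabelled arrestin peptide for full effect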
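Material – GST-tagged AP2 beta2-adaptin appendage (R879A) on 4 µm glutathione beads · Probe or stimulus – fluorescein-tagged arrestin peptide at 50 nM final · Timing – 12 min plus 1 h, RT · Detection – bead flow cytometry, FITC channel · Read-out basis – inhibition as reduced fluorescein signal on beads, percent · Medium – PBS plus Tween 20 (0.05%) and BSA (0.1%)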
HGIII-sPLA2 inh: Inhibits HGIII-sPLA2 liposome hydrolysis, primary screen | 0.56% of 370,000 active | QFRET BODIPY PC-A2 liposome hydrolysis, fluorescence | inhibition, % at 12.2 µM | Q9NZ20;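 active = inhibition above mean plus 3 SD of compounds lying within the high and low control bounds, cut at about 19% in these data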;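 note: 0% = median of test compound wells and 100% = no enzyme DMSO wells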
PfM18AAP inh: PfM18AAP enzyme inhibition. recombinant PfM18AAP, H-Glu-NHMec fluorogenic cleavage. AID 1822. inhibition, % at 7.35 µM. 1.2% of 290,000 active;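 active = inhibition above the campaign mean inhibition over all tested compounds plus 3 SD, cut at about 28% in these data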;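 note: 0% = plate median of test compound wells and 100% = 2 mM ZnCl2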
CendR NRP1 mod: NRP-1/CendR interaction modulation; inhibition, % at 25 µM; 0.85% of 360,000 active; O14786; FAM-RPARPAR peptide binding to NRP-1, fluorescence polarization; AID 602438;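 active = inhibition or corrected inhibition above about 18%, plus a signal ratio from 0.5 to 1.5, limit read from the data, passing the limit was not always enough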
The depositor's hits bear a star.

Results for CCn1c2c(n(C(C)=O)c1=O)C[C@@H](c1ccccc1)[C@@H](C)[C@@H](C(=O)N1CCCC1)C2 ?
HGIII-sPLA2 inh: -3

Results for COc1ccc(NC(C)C(=O)N/N=C/c2ccccc2OCc2ccc(Br)cc2)cc1 (stereo not drawn) ?
m5-HT2A agonist: -7; Arrestin-AP2 inh: 9; HGIII-sPLA2 inh: 15; PfM18AAP inh: -15; CendR NRP1 mod: 22*

Results for COc1cc(/C=N/Nc2ccccc2[N+](=O)[O-])cc(OC)c1O ?
m5-HT2A agonist: -4; Hep lipid drop: 3; Arrestin-AP2 inh: 5; HGIII-sPLA2 inh: -6; PfM18AAP inh: 16; CendR NRP1 mod: -13

How did CC(CCCCCCCCC(=O)O)N(CCO)C(=O)OC(C)(C)C (stereo not drawn) do in these assays?
m5-HT2A agonist: -1; Arrestin-AP2 inh: 2; HGIII-sPLA2 inh: -6; CendR NRP1 mod: 19

What do the screens show for `Cc1ccc(N/C=C/C(=O)c2ccc(C)cc2)cc1`?
m5-HT2A agonist: 0; Hep lipid drop: 4; Arrestin-AP2 inh: -6; HGIII-sPLA2 inh: -44; PfM18AAP inh: -2; CendR NRP1 mod: -8

Results for COC(=O)C1=C(C)N(Cc2cccc(C(F)(F)F)c2)C(=NCc2ccccc2C(F)(F)F)NC1c1ccc(Cl)cc1 (stereo not drawn) ?
HGIII-sPLA2 inh: 0

How did CCOc1cc(C(c2c(C)[nH][nH]c2=O)c2c(C)[nH][nH]c2=O)cc(Cl)c1O do in these assays?
m5-HT2A agonist: -4; Hep lipid drop: -24; Arrestin-AP2 inh: 38; HGIII-sPLA2 inh: -22; PfM18AAP inh: 32*; CendR NRP1 mod: -3

Results for CC(C)c1[nH]nc2c1C(c1cccc(C(F)(F)F)c1)NC2=O (stereo not drawn) ?
HGIII-sPLA2 inh: 1

Results for CCOc1ccccc1/C=N/Nc1ccccc1[N+](=O)[O-] ?
m5-HT2A agonist: 4; Arrestin-AP2 inh: -1; HGIII-sPLA2 inh: 3; PfM18AAP inh: 2; CendR NRP1 mod: 2

What do the screens show for `Cc1ccc(NC(=O)c2cc(-c3cc(F)ccc3OCC3CCCO3)n[nH]2)cc1NS(C)(=O)=O` (stereo not drawn)?
m5-HT2A agonist: -4; HGIII-sPLA2 inh: -23; CendR NRP1 mod: 28*

Results for COc1ccccc1NC(=O)N(C)C[C@@H]1OCc2cnnn2CCCC(=O)N([C@@H](C)CO)C[C@H]1C ?
m5-HT2A agonist: -3; HGIII-sPLA2 inh: 3; CendR NRP1 mod: -23

How did N#Cc1c(NC(=O)CCC(=O)O)sc2c1CCCCC2 do in these assays?
m5-HT2A agonist: 8; Hep lipid drop: 11; Arrestin-AP2 inh: 14; HGIII-sPLA2 inh: 1; PfM18AAP inh: 31*; CendR NRP1 mod: -4

Results for CCOc1ccc(C(=O)CCc2nc3ccccc3s2)cc1 ?
m5-HT2A agonist: 21*; Arrestin-AP2 inh: 5; HGIII-sPLA2 inh: -5; PfM18AAP inh: -17; CendR NRP1 mod: -8

What do the screens show for `COc1ccc(OC)c(NC(=O)CCNS(=O)(=O)c2cccc3nonc23)c1`?
m5-HT2A agonist: 5; Hep lipid drop: -4; Arrestin-AP2 inh: 2; HGIII-sPLA2 inh: -4; PfM18AAP inh: 8; CendR NRP1 mod: 28*

What do the screens show for `CCOC(=O)Cn1c(=O)n(Cc2ccco2)c(=O)c2ccc(C(=O)NC3CCCC3)cc21`?
m5-HT2A agonist: -2; Arrestin-AP2 inh: 0; HGIII-sPLA2 inh: 0; PfM18AAP inh: -1; CendR NRP1 mod: 33*

What do the screens show for `COC(=O)CCCC1=CC2=CC(=O)C(C)(OC(=O)c3cccs3)C(=O)C2=CN1CCCOC(C)C` (stereo not drawn)?
m5-HT2A agonist: -4; Hep lipid drop: -20; Arrestin-AP2 inh: 13; HGIII-sPLA2 inh: -2; CendR NRP1 mod: 28*

Results for COc1cc(F)c(C2=CC(=O)C[C@H](c3ccc4c(c3)OCO4)C2)cc1F ?
m5-HT2A agonist: -4; Arrestin-AP2 inh: -15; HGIII-sPLA2 inh: 6; CendR NRP1 mod: 16

How did CCCCCSc1nc(C)c(CC(=O)O)c(=O)[nH]1 do in these assays?
m5-HT2A agonist: 4; Hep lipid drop: -2; Arrestin-AP2 inh: -10; HGIII-sPLA2 inh: 6; PfM18AAP inh: -5; CendR NRP1 mod: 20*

How did C/C(CCC(C)C)=N\NC(=S)Nc1cc(S(=O)(=O)N2CCOCC2)ccc1N1CCOCC1 do in these assays?
m5-HT2A agonist: -3; Hep lipid drop: -11; Arrestin-AP2 inh: 5; HGIII-sPLA2 inh: -1; PfM18AAP inh: 28*; CendR NRP1 mod: -8

What do the screens show for `Cc1onc(-c2ccc(Cl)cc2)c1-c1ccn(S(=O)(=O)c2cccc(Cl)c2)n1`?
HGIII-sPLA2 inh: 11

What do the screens show for `COC(=O)C1=C(C)N(c2ccc(C)c(C)c2)/C(=C/c2ccco2)C1=O`?
m5-HT2A agonist: 18*; Hep lipid drop: -6; Arrestin-AP2 inh: -5; PfM18AAP inh: -4; CendR NRP1 mod: -103

What do the screens show for `CCOc1ccc(C(=O)Nc2ccc(Cc3ccncc3)cc2)cc1Br`?
m5-HT2A agonist: -2; Hep lipid drop: -9; Arrestin-AP2 inh: 43; HGIII-sPLA2 inh: -15; PfM18AAP inh: 4; CendR NRP1 mod: 6

How did O=C(Nc1cc(C(F)(F)F)ccc1N1CCCC1)C1CC(=O)N(Cc2ccccc2)C1 (stereo not drawn) do in these assays?
m5-HT2A agonist: 5; HGIII-sPLA2 inh: -5; CendR NRP1 mod: 24*

What do the screens show for `CC1(C(=O)NCc2cccc3ccccc23)CCN1Cc1cccc2c1OCO2` (stereo not drawn)?
m5-HT2A agonist: -5; HGIII-sPLA2 inh: -3; CendR NRP1 mod: 26*

Results for CCOC(=O)c1sc(NNC(=O)c2ccc(F)cc2)nc1C ?
m5-HT2A agonist: 0; Hep lipid drop: 6; Arrestin-AP2 inh: 12; HGIII-sPLA2 inh: 13; PfM18AAP inh: 28*; CendR NRP1 mod: -6

How did CC1=CC(C)(C(Cl)(Cl)Cl)C(C)=CC1=NO (stereo not drawn) do in these assays?
m5-HT2A agonist: 7; HGIII-sPLA2 inh: 5; CendR NRP1 mod: -9

Results for CCOC(=O)c1cc(-c2ccccc2)nn1CCC#N ?
m5-HT2A agonist: 1; Hep lipid drop: 4; Arrestin-AP2 inh: 18; HGIII-sPLA2 inh: 5; PfM18AAP inh: -2; CendR NRP1 mod: 4

How did COC(=O)c1cc(C(=O)OC)n(Cc2ccc(Br)cc2)n1 do in these assays?
m5-HT2A agonist: 2; Hep lipid drop: -9; Arrestin-AP2 inh: 4; HGIII-sPLA2 inh: -2; PfM18AAP inh: -15; CendR NRP1 mod: 32*

How did COc1ccc2c(c1OC)C(=O)OC2C1c2c(cc3c(c2OC)OCO3)CCN1C (stereo not drawn) do in these assays?
m5-HT2A agonist: -2; Hep lipid drop: -13; Arrestin-AP2 inh: 6; HGIII-sPLA2 inh: 0; PfM18AAP inh: -4; CendR NRP1 mod: -11

How did C=C1CCN([C@@H](Cc2ccccc2)C(=O)NCCC(C)C)S(=O)(=O)c2ccccc21 do in these assays?
m5-HT2A agonist: 2; Arrestin-AP2 inh: 5; HGIII-sPLA2 inh: 0; CendR NRP1 mod: 16

Results for CC1(C)CC(=O)C=C(Nc2ccccc2NC(=O)c2cc(F)ccc2F)C1 ?
HGIII-sPLA2 inh: 2
